{
  "source": "ChEMBL document CHEMBL1126658",
  "about": "“Thyroid hormone uptake by hepatocytes: structure-activity relationships of phenylanthranilic acids with inhibitory activity” (J Med Chem, 1993)",
  "data": [
    {"test_system": "H4", "experiment": "Compound is evaluated for the inhibition of [125I]T3 uptake by H4 rat hepatoma cells at 0.1 mM", "format": "functional", "in_short": "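H4 rat hepatoma cells grown in DMEM/10% FCS at 37 °C, plated to confluence (2 × 10^6 cells/well), then held overnight in serum-free DMEM. Fresh medium with 10^-11 M [125I]T3 plus test substance (final 0.1 mM from DMSO/ethanol stock; solvent-matched controls), 2 min at 37 °C. Five PBS pH 7.4 washes, 0.1 M NaOH lysis, cell-associated radioactivity counted. Nondisplaceable uptake taken with 10^-5 M unlabeled T3. Percent inhibition vs control, ≥5 replicates.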", "units": {"inhibition at 100 µM": "%"}, "values": [
      {"smiles": "O=C(O)c1ccccc1Nc1ccc(Cl)c(Cl)c1", "inhibition at 100 µM": 55.6},
      {"smiles": "O=C(O)c1ccccc1Nc1cccc(Cl)c1", "inhibition at 100 µM": 51.4},
      {"smiles": "O=C(O)c1ccccc1Nc1cc(Cl)cc(Cl)c1", "inhibition at 100 µM": 60.6},
      {"smiles": "N#Cc1cccc(Nc2ccccc2C(=O)O)c1", "inhibition at 100 µM": 11.6},
      {"smiles": "O=C(O)c1ccccc1Nc1c(Cl)cccc1Cl", "inhibition at 100 µM": 54.6},
      {"smiles": "O=C(O)c1ccccc1Nc1ccc(Cl)c(C(F)(F)F)c1", "inhibition at 100 µM": 51},
      {"smiles": "O=C(O)c1ccccc1Nc1cc(C(F)(F)F)cc(C(F)(F)F)c1", "inhibition at 100 µM": 39.5},
      {"smiles": "Cc1cccc(Nc2ccccc2)c1C", "inhibition at 100 µM": 35.4},
      {"smiles": "Cc1cccc(Nc2ccccc2C(=O)O)c1", "inhibition at 100 µM": 30},
      {"smiles": "COc1ccc(Nc2ccccc2C(=O)O)cc1C(F)(F)F", "inhibition at 100 µM": 54},
      {"smiles": "O=C(O)c1ccccc1Nc1cccc(OC(F)(F)C(F)F)c1", "inhibition at 100 µM": 57},
      {"smiles": "O=C(O)c1ccccc1Nc1cccc(O)c1", "inhibition at 100 µM": 6.6},
      {"smiles": "O=C(O)c1ccccc1Nc1cccc(Br)c1", "inhibition at 100 µM": 48.1},
      {"smiles": "O=C(O)c1ccccc1Nc1cc(Cl)ccc1Cl", "inhibition at 100 µM": 43.2},
      {"smiles": "O=C(O)c1ccccc1Nc1ccccc1Cl", "inhibition at 100 µM": 44.6},
      {"smiles": "O=C(O)c1ccccc1Nc1cccc(I)c1", "inhibition at 100 µM": 40},
      {"smiles": "Cc1cccc(C)c1Nc1ccccc1C(=O)O", "inhibition at 100 µM": 48},
      {"smiles": "O=C(O)c1ccccc1Nc1cc(Br)cc(Br)c1", "inhibition at 100 µM": 39.1},
      {"smiles": "O=C(O)c1ccccc1Nc1cccc(Cl)c1Cl", "note": "[CLOFENAMIC ACID]", "inhibition at 100 µM": 56.6},
      {"smiles": "O=C(O)Cc1ccccc1Nc1c(Cl)cccc1Cl", "note": "[DICLOFENAC]", "inhibition at 100 µM": 38},
      {"smiles": "O=C(O)c1ccccc1Nc1ccccc1", "note": "[FENAMIC ACID]", "inhibition at 100 µM": 28},
      {"smiles": "O=C(O)c1ccccc1Nc1cccc(C(F)(F)F)c1", "note": "[FLUFENAMIC ACID]", "inhibition at 100 µM": 64.4},
      {"smiles": "Cc1ccc(Cl)c(Nc2ccccc2C(=O)O)c1Cl", "note": "[MECLOFENAMIC ACID]", "inhibition at 100 µM": 74.2},
      {"smiles": "Cc1cccc(Nc2ccccc2C(=O)O)c1C", "note": "[MEFENAMIC ACID]", "inhibition at 100 µM": 60.9}
    ]}
  ]
}
